Here are results for 19 molecules from ChEMBL document CHEMBL1122244, “Synthesis and monoamine oxidase inhibitory activities of alpha-allenic amines in vivo and in vitro. Different activities of two enantiomeric allenes” (J Med Chem, 1983).

As a reminder, the IC50 is the concentration that inhibits the measured activity by half. A higher IC50 goes with a need for much substance.

Data set [1] has as its system Mus musculus. The experiment in a line: Lowest dose potentiating the awakening effect of phenethylamine (10 mg/kg, subcutaneous) in mice pretreated with reserpine. It is filed as functional. The procedure, abridged: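 Mice were pretreated with reserpine 5 mg/kg sc 18 h beforehand. Test compound was given ip 1 h before PEA hydrochloride 10 mg/kg sc.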
For data set [2], the system named is Mus musculus. Briefly: Compound was injected ip 1 hr prior to 90 mg/kg iv of […] evaluation of head twitches in mice. It is filed as functional. In short, it runs like this:
(§1)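 Test compound given ip 1 h before iv dl-5-HTP, 90 mg/kg, in mice. The 5-HTP syndrome was scored per Ross et al. for head twitches, tremor and abduction. Values are ED50 in μmol/kg ip.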

The test system of data set [3] is Mus musculus. Briefly: Compound was injected ip 1 hr prior to 90 mg/kg iv of […] evaluation of abduction in mice. In kind it is functional. In short, it runs like this:
as §1

Data set [4] has as its target T1, Monoamine oxidase (Mus musculus, UniProt Q8BW75+Q64133).
T1 sequence (Q8BW75 whole entry): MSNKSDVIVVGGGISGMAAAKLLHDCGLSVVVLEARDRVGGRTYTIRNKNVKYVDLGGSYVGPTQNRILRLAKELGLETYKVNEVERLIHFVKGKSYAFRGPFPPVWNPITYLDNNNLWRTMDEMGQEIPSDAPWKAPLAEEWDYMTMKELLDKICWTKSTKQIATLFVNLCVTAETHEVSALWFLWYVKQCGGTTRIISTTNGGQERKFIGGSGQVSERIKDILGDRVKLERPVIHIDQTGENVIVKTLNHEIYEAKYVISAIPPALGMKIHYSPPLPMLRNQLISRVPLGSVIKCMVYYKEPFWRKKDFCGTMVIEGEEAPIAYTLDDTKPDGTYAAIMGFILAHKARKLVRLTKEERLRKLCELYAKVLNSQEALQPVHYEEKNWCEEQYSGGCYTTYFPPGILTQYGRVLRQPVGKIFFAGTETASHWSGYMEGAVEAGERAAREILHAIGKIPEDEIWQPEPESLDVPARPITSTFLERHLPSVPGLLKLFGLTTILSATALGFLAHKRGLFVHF
T1 sequence (Q64133 whole entry): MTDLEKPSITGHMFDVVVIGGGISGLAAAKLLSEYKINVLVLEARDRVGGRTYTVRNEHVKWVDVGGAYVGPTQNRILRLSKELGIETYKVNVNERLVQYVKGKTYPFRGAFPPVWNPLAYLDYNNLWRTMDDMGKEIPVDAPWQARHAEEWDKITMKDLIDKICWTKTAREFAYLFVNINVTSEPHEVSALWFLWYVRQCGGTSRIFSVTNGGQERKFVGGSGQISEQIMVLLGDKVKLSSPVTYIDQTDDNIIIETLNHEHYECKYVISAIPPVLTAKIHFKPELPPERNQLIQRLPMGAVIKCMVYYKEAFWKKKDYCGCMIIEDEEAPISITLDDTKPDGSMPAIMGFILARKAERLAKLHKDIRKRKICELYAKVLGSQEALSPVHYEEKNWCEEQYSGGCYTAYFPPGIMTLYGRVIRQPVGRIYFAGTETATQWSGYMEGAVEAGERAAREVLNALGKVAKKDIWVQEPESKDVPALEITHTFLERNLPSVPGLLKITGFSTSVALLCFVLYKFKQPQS
The experiment in a line: Inhibitory activity of Monoamine oxidase at mouse forebrain homogenate by displacing [14C]5-HT. In kind it is tissue-based. The procedure, abridged:
(§2)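 Male NMRI mice (18–22 g) dosed ip (0.2 mL/20 g) and killed 1 h later, five per dose. Forebrain was homogenized in 10 vol ice-cold 0.1 M sodium phosphate, pH 7.4, and incubated 10 min at 37 °C with 10 μM [14C]PEA plus 10 μM [3H]5-HT. Acid metabolites were extracted into ethyl acetate and 3H/14C counted in separate channels.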

Data set [5] relates to Mus musculus. Briefly: Compound was injected ip 1 hr prior to 90 mg/kg iv of […] evaluation of tremor in mice. It is filed as functional. The procedure, abridged: as §1
Data set [6] concerns the target T2, Monoamine oxidase (Rattus norvegicus, UniProt P19643+P21396).
T2 sequence (P19643 whole entry): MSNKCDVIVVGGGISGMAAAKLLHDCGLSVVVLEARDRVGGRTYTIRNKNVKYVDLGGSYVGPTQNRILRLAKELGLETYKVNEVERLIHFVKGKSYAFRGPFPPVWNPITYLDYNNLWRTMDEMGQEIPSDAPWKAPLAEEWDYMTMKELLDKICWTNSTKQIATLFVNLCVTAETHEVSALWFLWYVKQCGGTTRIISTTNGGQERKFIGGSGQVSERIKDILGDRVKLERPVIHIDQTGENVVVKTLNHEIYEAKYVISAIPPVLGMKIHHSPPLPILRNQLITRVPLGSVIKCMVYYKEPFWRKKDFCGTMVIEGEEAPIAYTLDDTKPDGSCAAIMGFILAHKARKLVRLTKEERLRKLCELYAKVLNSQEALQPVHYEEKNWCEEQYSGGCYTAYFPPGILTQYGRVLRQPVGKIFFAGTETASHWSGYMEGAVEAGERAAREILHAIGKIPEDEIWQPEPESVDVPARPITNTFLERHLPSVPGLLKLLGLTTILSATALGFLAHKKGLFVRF
T2 sequence (P21396 whole entry): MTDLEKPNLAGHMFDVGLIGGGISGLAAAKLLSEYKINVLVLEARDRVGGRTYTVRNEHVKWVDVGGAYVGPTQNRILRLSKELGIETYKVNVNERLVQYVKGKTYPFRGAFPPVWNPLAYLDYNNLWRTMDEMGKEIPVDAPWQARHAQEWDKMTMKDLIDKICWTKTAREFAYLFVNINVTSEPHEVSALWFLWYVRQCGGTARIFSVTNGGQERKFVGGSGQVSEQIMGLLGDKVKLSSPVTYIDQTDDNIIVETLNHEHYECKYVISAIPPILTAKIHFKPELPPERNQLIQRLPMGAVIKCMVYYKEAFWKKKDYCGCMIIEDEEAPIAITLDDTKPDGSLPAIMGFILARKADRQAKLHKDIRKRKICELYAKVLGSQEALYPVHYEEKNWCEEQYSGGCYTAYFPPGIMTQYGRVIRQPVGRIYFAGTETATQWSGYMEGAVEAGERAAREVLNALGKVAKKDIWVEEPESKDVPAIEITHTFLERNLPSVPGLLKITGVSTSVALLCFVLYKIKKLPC
Briefly: In vitro inhibition of Monoamine oxidase at rat hyphalamic mitochondrial 5-HT by displacing 2.5 uM of [14C]5-HT. In kind it is protein assay.

For data set [7], the target named is T2, Monoamine oxidase. Briefly: In vitro inhibition of Monoamine oxidase at rat hyphalamic mitochondrial PEA by displacing 2.5 uM of [14C]PEA. In kind it is protein assay.
Data set [8] concerns the target T1, Monoamine oxidase. The experiment in a line: Inhibitory activity of Monoamine oxidase at mouse forebrain homogenate by displacing [14C]PEA. It is filed as tissue-based. The procedure, abridged:
as §2

For data set [9], the system named is Mus musculus. Briefly: Lowest dose potentiating the awakening effect of phenethylamine (10 mg/kg, subcutaneous) in mice pretreated with reserpine.
The target of data set [10] is T1, Monoamine oxidase. The experiment in a line: Inhibitory activity of Monoamine oxidase at mouse forebrain homogenate by displacing [14C]5-HT (serotonin). It is filed as tissue-based. Conditions: in the assay text read “[3H]5-HT” for “[14C]5-HT”. In short, it runs like this:
as §2

The target of data set [11] is T1, Monoamine oxidase. Briefly: Inhibitory activity of Monoamine oxidase at mouse forebrain homogenate by displacing [14C]PEA (phenethylamine). In kind it is tissue-based. The procedure, abridged:
as §2

With `C=C=CCN(C)CCCOc1ccc(Cl)cc1Cl`, the Potentiation in data set [1] worked out at 60 µM/kg. Besides, the ED50 in [2] was 1.7 µmol/kg; in [3], 5.4 µmol/kg; in data set [4] it was 6 µM/kg; in data set [5], 5.1 µmol/kg; in data set [8], 33 µM/kg. Besides, the IC50 in data set [6] turned out to be 0.004 µM; in data set [7], 4.6 µM.
As to `C=C=CCN(C)C(C)Cc1ccccc1` (centres undefined), the Potentiation in [1] came out at 34 µM/kg. Besides, the ED50 is above 69 µM/kg in data set [4] and 52 µM/kg in data set [8]. Moreover, the figures for the IC50 in [6] and in data set [7] were 0.8 µM and 4.7 µM, respectively.
On to `C=C=CCNCc1ccccc1`, for which the Potentiation in data set [1] was 26 µM/kg. In addition, the values for the ED50 in [4] and in data set [8] were above 51 µM/kg and 6 µM/kg, respectively. In addition, the 50% inhibitory concentration (IC50) in data set [6] is 1.8 µM; in data set [7], 0.15 µM.
As for `C=C=CCN(C)C1CCc2ccccc21` (centres undefined), in [1], the Potentiation came to 9 µM/kg. Also, the figures for the ED50 in data set [4] and in data set [8] were 35 µM/kg and 1.7 µM/kg, respectively. The IC50 in [6] was found to be 1.8 µM; in data set [7] it was 0.36 µM.
As to `C=C=C(Cc1ccccc1)CN(C)C`, the Potentiation in data set [1] is above 72 µM/kg. The ED50 in data set [4] was above 72 µM/kg; in data set [8] it was 54 µM/kg. Further, the IC50 in data set [6] was 25 µM; in [7], above 100 µM.
Take `CC=C=CCN(C)Cc1ccccc1.O=C(O)C(=O)O` (stereo in doubt; (R)(-)2): in data set [1], the Potentiation is 72 µM/kg. In addition, the ED50 in [4] is above 36 µM/kg; in data set [8], 20 µM/kg. Also, the IC50 in [6] worked out at 17 µM; in data set [7], 2.3 µM.
Regarding `C=C=CC(C)N(C)Cc1ccccc1` (centres undefined), the values for the IC50 in data set [6] and in data set [7] were 43 µM and above 100 µM, respectively.
`C=C=C(CN)Cc1ccc(Cl)cc1`: the Potentiation in [1] stood at 35 µM/kg. The figures for the ED50 in data set [4] and in [8] were 18 µM/kg and 7 µM/kg, respectively. Further, the IC50 is 0.26 µM in [6] and 0.04 µM in data set [7].
Take `C=C=CCN(C)Cc1ccccc1`: the ED50 in [4] is above 48 µM/kg; in [8], 17 µM/kg. For the same molecule, the results for the IC50 in data set [6] and in data set [7] were 8.2 µM and 0.17 µM, respectively.
Turning to `C=C=C(CNC)Cc1ccccc1`, the Potentiation in [1] came to 76 µM/kg. The ED50 is above 38 µM/kg in data set [4] and 11 µM/kg in [8]. Also, the IC50 in data set [6] is 6.2 µM; in [7], 0.44 µM.
For the molecule `C#CCN(C)[C@H](C)Cc1ccccc1` [SELEGILINE], the Potentiation in data set [1] was 5 µM/kg. For the same molecule, the ED50 is above 89 µM/kg in [4] and 2 µM/kg in data set [8].
With `CC=C=CCN(C)Cc1ccccc1.O=C(O)C(=O)O` (stereo in doubt; (S)(+)2), the Potentiation in data set [1] was above 72 µM/kg. For the same molecule, the ED50 in data set [4] is above 72 µM/kg; in [8], 54 µM/kg. The 50% inhibitory concentration (IC50) in data set [6] was found to be 51 µM; in data set [7] it was 50 µM.
For the molecule `CC=C=CCN(C)Cc1ccccc1`, the values for the ED50 in data set [4] and in [8] were above 72 µM/kg and 36 µM/kg, respectively. For the same molecule, the IC50 came out at 29 µM in data set [6] and 15 µM in [7].
On to `C=C=C(CN)c1ccccc1`, for which, in [1], the Potentiation is above 79 µM/kg. Also, the ED50 in [4] was above 39 µM/kg; in [8], 8 µM/kg. In addition, the IC50 came to 7.2 µM in [6] and 0.24 µM in [7].
Take `C=C=C(CN)Cc1ccccc1`: the Potentiation in data set [1] was found to be 51 µM/kg. For the same molecule, the results for the ED50 in [4] and in [8] were above 26 µM/kg and 12 µM/kg, respectively. Moreover, the values for the IC50 in data set [6] and in [7] were 20 µM and 0.14 µM, respectively.
For `C=C=C(CN)Cc1ccc(C)cc1`, the Potentiation in [1] was above 38 µM/kg. Also, the values for the ED50 in data set [4] and in data set [8] were above 38 µM/kg and 23 µM/kg, respectively. Besides, the IC50 turned out to be 1.1 µM in data set [6] and 0.36 µM in data set [7].
For `C=C=CCN1CCc2ccccc2C1`, in [1], the Potentiation is above 90 µM/kg. For the same molecule, the ED50 in [4] and in data set [8] was above 90 µM/kg each time. For the same molecule, the IC50 in data set [6] is 7 µM; in data set [7], 4.3 µM.
For `C=C=C(CN)Cc1ccc(OC)cc1`, in [1], the Potentiation is 36 µM/kg. Also, the ED50 turned out to be 39 µM/kg in data set [4] and 16 µM/kg in data set [8]. In addition, the IC50 stood at 0.7 µM in data set [6] and 0.58 µM in data set [7].
`C#CCN(C)CCCOc1ccc(Cl)cc1Cl` [CLORGILINE]: the Potentiation in data set [9] is above 65 µM/kg. Further, the ED50 in data set [10] is 2.6 µM/kg; in data set [11], above 65 µM/kg.
